Reference: ChEMBL document CHEMBL1255448, “The 6-aminoquinolone WC5 inhibits human cytomegalovirus replication at an early stage by interfering with the transactivating activity of viral immediate-early 2 protein” (Antimicrob Agents Chemother, 2010)
Calls of active or inactive are those of the source. The rule behind the calls is not given here. *1 amine or outer side, *2 acyl side, *3 side chain or, on linkers, in order; H or OH if unused. Where a SMILES comes first, the peptide text is derived from it. Bridges are numbered along the chain shown (N, C = ends). Roman numbers before positions name the chains, in order. [ ]: non-standard residue; d: D form. Actinocin(9to1) = Cc1c2oc3c(C)ccc(C(=O)[*:1])c3nc-2c(C(=O)[*:2])c(N)c1=O; NMeV = CN[C@H](C(=O)O)C(C)C; Sar = CNCC(=O)O

How the values were obtained:
[1] = Cytotoxicity against human HFF by MTT assay; type: cell-based; conditions: HFF cells
In short: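 Cytotoxicity in HFF was measured by MTT reduction. CC50 is the concentration causing 50% cytotoxicity, reported as mean ± SD of at least three independent experiments run in quadruplicate.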

Human betaherpesvirus 5 [2] = assay: Antiviral activity against human cytomegalovirus AD169 infected in human HFF assessed as inhibition of plaque formation by plaque reduction assay; type: functional, organism-based; conditions: Human betaherpesvirus 5, AD169
In short: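 Plaque reduction against AD169 in HFF. EC50 is the concentration giving 50% inhibition of plaque formation, reported as mean ± SD of at least three independent experiments run in duplicate.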

[3] = Selectivity index, ratio of CC50 for human HFF to EC50 for human cytomegalovirus AD169
In short: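 Selectivity index is CC50 from the HFF MTT assay divided by EC50 from the AD169 plaque reduction assay in HFF.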

Human betaherpesvirus 5 [4] = assay: Antiviral activity against 0.1 MOI human cytomegalovirus AD169 infected in human HFF assessed as inhibition of immediate early phase P86 protein expression after 24 hrs by Western blot analysis; type: functional, organism-based
In short: (§1)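 HFF infected with HCMV AD169 at MOI 0.1 PFU/cell, treated with 50 µM compound or 0.2% DMSO. ActD 5 µg/ml, CHX 75 µg/ml and FOS 750 µM served as controls. Harvests at 24, 48 and 72 h p.i. were lysed in NP-40 buffer, then SDS-PAGE and PVDF blotting. Probes were anti-IE1/IE2 (p72/p86) MAb or anti-UL55, then HRP secondary and ECL. β-actin reprobe was the internal control.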

Human betaherpesvirus 5 [5] = assay: Antiviral activity against 0.1 MOI human cytomegalovirus AD169 infected in human HFF assessed as inhibition of early phase UL54 mRNA expression after 16 hrs by RT-PCR analysis
Human betaherpesvirus 5 [6] = assay: Antiviral activity against 0.1 MOI human cytomegalovirus AD169 infected in human HFF assessed as inhibition of early phase UL84 mRNA expression after 16 hrs by RT-PCR analysis
Human betaherpesvirus 5 [7] = assay: Antiviral activity against 0.1 MOI human cytomegalovirus AD169 infected in human HFF assessed as inhibition of immediate early phase P72 protein expression after 24 hrs by Western blot analysis; type: functional, organism-based; in short: as §1
[8] = Inhibition of human cytomegalovirus DNA polymerase catalytic subunit UL54 assessed as incorporation of [3H]dTTP; parameters: species or system Human betaherpesvirus 5
In short: (§2)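 Filter-based assay with purified baculovirus-expressed UL54 catalytic subunit, alone or with UL44 accessory subunit. Incorporation of [3H]dTTP into poly(dA)-oligo(dT)12-18 template-primer was measured across serial compound dilutions, with FOS as control. Means ± standard deviations from four independent experiments.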

[9] = Inhibition of human cytomegalovirus DNA polymerase catalytic subunit UL54/UL44 assessed as incorporation of [3H]dTTP; parameters: species or system Human betaherpesvirus 5; in short: as §2
Human betaherpesvirus 5 [10] = assay: Antiviral activity against 0.1 MOI human cytomegalovirus AD169 infected in human HFF assessed as inhibition of late phase UL55 protein expression after 72 hrs of infection by Western blot analysis; type: functional, organism-based; in short: as §1
Human betaherpesvirus 5 [11] = assay: Antiviral activity against human cytomegalovirus AD169 in human HFF assessed as reduction of viral attachment to fibroblast after 2 hrs at 37 degC; type: functional, organism-based
Human betaherpesvirus 5 [12] = assay: Antiviral activity against 0.1 MOI human cytomegalovirus AD169 infected in human U373-MG cells expressing UL54-EGFP reporter assessed as inhibition of EGFP expression after 48 hrs of infection by confocal fluorescence microscopy; type: functional, organism-based; conditions: U-373MG ATCC
In short: (§3)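 Stable U373-MG reporter cells were seeded on coverslips at 3×10^5 per well and infected with AD169 at MOI 0.1 or 0.5. They were then treated with 50 µM drug, 5 µM fomivirsen (also given 1 h before and during infection) or 0.2% DMSO. At 48 h p.i. cells were fixed in 4% paraformaldehyde for 15 min, and EGFP-positive cells were counted by confocal microscopy at 20×.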

Human betaherpesvirus 5 [13] = assay: Antiviral activity against 0.1 MOI human cytomegalovirus AD169 infected in human U373-MG cells expressing UL112/113-EGFP reporter assessed as inhibition of EGFP expression after 48 hrs of infection by confocal fluorescence microscopy; type: functional, organism-based; conditions: U-373MG ATCC; in short: as §3
Human betaherpesvirus 5 [14] = assay: Antiviral activity against 0.1 MOI human cytomegalovirus AD169 infected in human HFF assessed as inhibition of early phase mRNA expression after 48 hrs by RT-PCR analysis; type: functional, organism-based
In short: (§4)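 HFF seeded at 6×10^5 per well, infected with AD169 at MOI 0.1 PFU/cell, then given 50 µM drug or 0.2% DMSO. ActD 5 µg/ml, CHX 75 µg/ml and FOS 750 µM served as IE, E and L transcription controls. Total RNA was taken at 16 and 48 h p.i.; 1 µg was reverse-transcribed with random hexamers and MuLV RT. PCR used UL122/UL123 (IE), UL54/UL84 (E) and UL55/UL75 (L) primers with a β-actin control, and products were read on ethidium bromide agarose gels.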

Human betaherpesvirus 5 [15] = assay: Antiviral activity against 0.1 MOI human cytomegalovirus AD169 infected in human HFF assessed as inhibition of late phase mRNA expression after 16 hrs by RT-PCR analysis; type: functional, organism-based; in short: as §4
Human betaherpesvirus 5 [16] = assay: Antiviral activity against 0.1 MOI human cytomegalovirus AD169 infected in human HFF assessed as inhibition of immediate early phase mRNA expression after 48 hrs by RT-PCR analysis; type: functional, organism-based; in short: as §4
Human betaherpesvirus 5 [17] = assay: Antiviral activity against 0.1 MOI human cytomegalovirus AD169 infected in human HFF assessed as inhibition of early phase mRNA expression after 16 hrs by RT-PCR analysis; type: functional, organism-based; in short: as §4
Human betaherpesvirus 5 [18] = assay: Antiviral activity against 0.1 MOI human cytomegalovirus AD169 infected in human HFF assessed as inhibition of immediate early phase mRNA expression after 16 hrs by RT-PCR analysis; type: functional, organism-based; in short: as §4
Human betaherpesvirus 5 [19] = assay: Antiviral activity against 0.1 MOI human cytomegalovirus AD169 infected in human HFF assessed as virus yield reduction by yield reduction assay; type: functional, organism-based; conditions: Human betaherpesvirus 5, AD169
Human betaherpesvirus 5 [20] = assay: Antiviral activity against 0.1 MOI human cytomegalovirus AD169 infected in human HFF assessed as inhibition of viral replication up to 72 hrs post infection; type: functional, organism-based
Human betaherpesvirus 5 [21] = assay: Antiviral activity against 1 MOI human cytomegalovirus AD169 infected in human HFF assessed as virus yield reduction by yield reduction assay; type: functional, organism-based; conditions: Human betaherpesvirus 5, AD169

O=C(O)c1cn(C2CC2)c2cc(N3CCN(c4ccccn4)CC3)ccc2c1=O
CC50 [1]: 390 µM | EC50 (Human betaherpesvirus 5 [2]): 5.6 µM | Selectivity Index [3]: 70

C[C@@H]1C[C@@H]([C@H](O)CC2CC(=O)NC(=O)C2)C(=O)[C@@H](C)C1
inhibition (Human betaherpesvirus 5 [4]): Active | inhibition (Human betaherpesvirus 5 [5]): Active | inhibition (Human betaherpesvirus 5 [6]): Active | inhibition (Human betaherpesvirus 5 [7]): Active

Cn1cc(C(=O)O)c(=O)c2cc(N)c(N3CCN(c4ccccn4)CC3)cc21
EC50 (Human betaherpesvirus 5 [2]): 0.7 µM | Selectivity Index [3]: 77

CCOC(=O)c1cn(C2CC2)c2cc(N3CCN(c4ccccn4)CC3)c(N)cc2c1=O
CC50 [1]: 409 µM | EC50 (Human betaherpesvirus 5 [2]): > 50 µM | Selectivity Index [3]: > 8

O=C(NCP(=O)(O)O)OCc1ccccc1 [(BENZYLOXYCARBONYLAMINO)METHYLPHOSPHONIC ACID]
IC50 [8]: 3.1 µM | IC50 [9]: 5.5 µM | inhibition (Human betaherpesvirus 5 [10]): Active

Nc1cc2c(=O)c(C(=O)O)cn(C3CC3)c2cc1N1CCN(c2nc3ccccc3s2)CC1
EC50 (Human betaherpesvirus 5 [2]): 0.02 µM | Selectivity Index [3]: 225

CC(C)(C)n1cc(C(=O)O)c(=O)c2cc(N)c(N3CCN(c4ccccn4)CC3)cc21
CC50 [1]: ≥ 475 µM | EC50 (Human betaherpesvirus 5 [2]): 36.7 µM | Selectivity Index [3]: >=13

CC(C)(C)n1cc(C(=O)O)c(=O)c2cc(N)c(N3CCN(c4nc5ccccc5s4)CC3)cc21
CC50 [1]: 5.8 µM | EC50 (Human betaherpesvirus 5 [2]): 0.18 µM | Selectivity Index [3]: 32

Cc1cn([C@H]2C[C@H](OP(O)(=S)OC[C@H]3O[C@@H](n4ccc(N)nc4=O)C[C@@H]3OP(O)(=S)OC[C@H]3O[C@@H](n4cnc5c(=O)[nH]c(N)nc54)C[C@@H]3OP(O)(=S)OC[C@H]3O[C@@H](n4cc(C)c(=O)[nH]c4=O)C[C@@H]3OP(O)(=S)OC[C@H]3O[C@@H](n4ccc(N)nc4=O)C[C@@H]3OP(O)(=S)OC[C@H]3O[C@@H](N4C(=O)C5N=CNC5N=C4N)C[C@@H]3OP(O)(=S)OC[C@H]3O[C@@H](n4cc(C)c(=O)[nH]c4=O)C[C@@H]3OP(O)(=S)OC[C@H]3O[C@@H](n4cc(C)c(=O)[nH]c4=O)C[C@@H]3OP(O)(=S)OC[C@H]3O[C@@H](n4cc(C)c(=O)[nH]c4=O)C[C@@H]3OP(O)(=S)OC[C@H]3O[C@@H](n4cc(C)c(=O)[nH]c4=O)C[C@@H]3OP(O)(=S)OC[C@H]3O[C@@H](N4C=NC5C(=O)NC(N)=NC54)C[C@@H]3OP(O)(=S)OC[C@H]3O[C@@H](n4cc(C)c(=O)[nH]c4=O)C[C@@H]3OP(O)(=S)OC[C@H]3O[C@@H](n4ccc(N)nc4=O)C[C@@H]3OP(O)(=S)OC[C@H]3O[C@@H](N4C=NC5C(=O)NC(N)=NC54)C[C@@H]3OP(O)(=S)OC[C@H]3O[C@@H](n4cc(C)c(=O)[nH]c4=O)C[C@@H]3OP(O)(=S)OC[C@H]3O[C@@H](n4cc(C)c(=O)[nH]c4=O)C[C@@H]3OP(O)(=S)OC[C@H]3O[C@@H](n4cc(C)c(=O)[nH]c4=O)C[C@@H]3OP(O)(=S)OC[C@H]3O[C@@H](n4cc(C)c(=O)[nH]c4=O)C[C@@H]3OP(O)(=S)OC[C@H]3O[C@@H](n4cnc5c(=O)[nH]c(N)nc54)C[C@@H]3OP(O)(=S)OC[C@H]3O[C@@H](n4cc(C)c(=O)[nH]c4=O)C[C@@H]3OP(O)(=S)OC[C@H]3O[C@@H](n4ccc(N)nc4=O)C[C@@H]3OP(O)(=S)OC[C@H]3O[C@@H](N4C=NC5C(=O)NC(N)=NC54)C[C@@H]3OP(O)(=S)OC[C@H]3O[C@@H](n4cc(C)c(=O)[nH]c4=O)C[C@@H]3OP(O)(=S)OC[C@H]3O[C@@H](n4cc(C)c(=O)[nH]c4=O)C[C@@H]3O)[C@@H](CO)O2)c(=O)[nH]c1=O (stereo partly specified)
Activity (Human betaherpesvirus 5 [11]): Active

FOMIVIRSEN SODIUM
inhibition (Human betaherpesvirus 5 [12]): Active | inhibition (Human betaherpesvirus 5 [13]): Active

Cc1c2oc3c(C)ccc(C(=O)N[C@@H]4C(=O)N[C@H](C(C)C)C(=O)N5CCC[C@H]5C(=O)N(C)CC(=O)N(C)[C@@H](C(C)C)C(=O)O[C@@H]4C)c3nc-2c(C(=O)N[C@@H]2C(=O)N[C@H](C(C)C)C(=O)N3CCC[C@H]3C(=O)N(C)CC(=O)N(C)[C@@H](C(C)C)C(=O)O[C@@H]2C)c(N)c1=O (I: T[dV]P[Sar][NMeV] / II: T[dV]P[Sar][NMeV]; ester I:1-I:C, II:1-II:C; linker I:N-II:N via Actinocin(9to1))
inhibition (Human betaherpesvirus 5 [14]): inactive | inhibition (Human betaherpesvirus 5 [15]): inactive | inhibition (Human betaherpesvirus 5 [16]): inactive | inhibition (Human betaherpesvirus 5 [17]): inactive | inhibition (Human betaherpesvirus 5 [18]): inactive

Nc1nc2c(ncn2COC(CO)CO)c(=O)[nH]1 [GANCICLOVIR]
EC90 (Human betaherpesvirus 5 [19]): 1 µM | Activity (Human betaherpesvirus 5 [20]): inactive | EC50 (Human betaherpesvirus 5 [2]): 1.9 µM | EC90 (Human betaherpesvirus 5 [21]): 0.8 µM | Selectivity Index [3]: 289
